In ChEMBL document CHEMBL5058577, “EUbOPEN Chemogenomics Library 2 (Multiplex)” (2022):

System: U2OS
Test: Multiplex assay against U2OS
Type: toxicity, cell-based
Details: human
Outline: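 Four dyes were applied at seeding to live cells: Hoechst33342, BioTracker Green Microtubule Cytoskeleton Dye, MitoTracker Red and Annexin V Alexa Fluor 680. Imaging after compound addition used a CQ1 microscope at 37°C and 5% CO2. CellPathfinder machine-learning gating then sorted cells into Hoechst high-intensity objects or normal cells, normal cells into healthy, pyknosed or fragmented nuclei, and pyknosed cells into mitotic or apoptotic, with tubulin, mitochondrial-mass and membrane-permeability phenotypes given as per cents of healthy-nucleus cells.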

[1] = 12 h, 1 µM, compound concentration 1 uM, replicate 1
[2] = 12 h, 1 µM, compound concentration 1 uM, replicate 2
[3] = 12 h, 10 µM, compound concentration 10 uM, replicate 1
[4] = 12 h, 10 µM, compound concentration 10 uM, replicate 2
[5] = 24 h, 1 µM, compound concentration 1 uM, replicate 1
[6] = 24 h, 1 µM, compound concentration 1 uM, replicate 2
[7] = 24 h, 10 µM, compound concentration 10 uM, replicate 1
[8] = 24 h, 10 µM, compound concentration 10 uM, replicate 2
[9] = 48 h, 1 µM, compound concentration 1 uM, replicate 1
[10] = 48 h, 1 µM, compound concentration 1 uM, replicate 2
[11] = 48 h, 10 µM, compound concentration 10 uM, replicate 1
[12] = 48 h, 10 µM, compound concentration 10 uM, replicate 2

## C[C@H](NC(=O)c1c(C(F)F)nn(C)c1Oc1cccc(C(F)(F)F)c1)c1ccc(C(=O)O)cc1 [PALUPIPRANT]
[1]
  Population Apoptotic (%): 60%
  Population Fragmented Nuclei (%): 27%
  Population Healthy Nuclei (%): 63%
  Population Hoechst High Intensity Objects (%): 3%
  Population Membrane Permeable-Phenotype (%): 4%
  Population Mitochondria Different-Phenotype (%): 1%
  Population Mitotic Cells (%): 39%
  Population Normal (%): 96%
  Population Pyknosed Nuclei (%): 8%
  Population Tubulin-Different-Phenotype (%): 1%
  Total Cell Count: 266
[2]
  Population Apoptotic (%): 91%
  Population Fragmented Nuclei (%): 12%
  Population Healthy Nuclei (%): 78%
  Population Hoechst High Intensity Objects (%): 0%
  Population Mitochondria Different-Phenotype (%): 0%
  Population Mitotic Cells (%): 8%
  Population Normal (%): 99%
  Population Pyknosed Nuclei (%): 9%
  Population Tubulin-Different-Phenotype (%): 2%
  Total Cell Count: 132
[3]
  Population Apoptotic (%): 83%
  Population Fragmented Nuclei (%): 28%
  Population Healthy Nuclei (%): 62%
  Population Hoechst High Intensity Objects (%): 3%
  Population Membrane Permeable-Phenotype (%): 7%
  Population Mitochondria Different-Phenotype (%): 4%
  Population Mitotic Cells (%): 16%
  Population Normal (%): 96%
  Population Pyknosed Nuclei (%): 8%
  Population Tubulin-Different-Phenotype (%): 5%
  Total Cell Count: 293
[4]
  Population Apoptotic (%): 100%
  Population Fragmented Nuclei (%): 13%
  Population Healthy Nuclei (%): 77%
  Population Membrane Permeable-Phenotype (%): 5%
  Population Mitochondria Different-Phenotype (%): 2%
  Population Mitotic Cells (%): 0%
  Population Tubulin-Different-Phenotype (%): 2%
  Total Cell Count: 117
[5]
  Population Apoptotic (%): 87%
  Population Fragmented Nuclei (%): 20%
  Population Healthy Nuclei (%): 72%
  Population Hoechst High Intensity Objects (%): 2%
  Population Membrane Permeable-Phenotype (%): 4%
  Population Mitochondria Different-Phenotype (%): 1%
  Population Mitotic Cells (%): 12%
  Population Normal (%): 97%
  Population Pyknosed Nuclei (%): 7%
  Population Tubulin-Different-Phenotype (%): 3%
  Total Cell Count: 316
[6]
  Population Apoptotic (%): 94%
  Population Fragmented Nuclei (%): 14%
  Population Healthy Nuclei (%): 73%
  Population Hoechst High Intensity Objects (%): 1%
  Population Membrane Permeable-Phenotype (%): 5%
  Population Mitochondria Different-Phenotype (%): 0%
  Population Mitotic Cells (%): 5%
  Population Normal (%): 98%
  Population Pyknosed Nuclei (%): 11%
  Population Tubulin-Different-Phenotype (%): 5%
  Total Cell Count: 147
[7]
  Population Apoptotic (%): 91%
  Population Fragmented Nuclei (%): 18%
  Population Healthy Nuclei (%): 74%
  Population Hoechst High Intensity Objects (%): 2%
  Population Membrane Permeable-Phenotype (%): 5%
  Population Mitochondria Different-Phenotype (%): 3%
  Population Mitotic Cells (%): 8%
  Population Normal (%): 97%
  Population Pyknosed Nuclei (%): 7%
  Population Tubulin-Different-Phenotype (%): 1%
  Total Cell Count: 339
[8]
  Population Fragmented Nuclei (%): 13%
  Population Healthy Nuclei (%): 77%
  Population Mitochondria Different-Phenotype (%): 1%
  Population Pyknosed Nuclei (%): 8%
  Population Tubulin-Different-Phenotype (%): 0%
  Total Cell Count: 139
[9]
  Population Apoptotic (%): 82%
  Population Fragmented Nuclei (%): 15%
  Population Healthy Nuclei (%): 73%
  Population Hoechst High Intensity Objects (%): 2%
  Population Membrane Permeable-Phenotype (%): 3%
  Population Mitochondria Different-Phenotype (%): 1%
  Population Mitotic Cells (%): 17%
  Population Normal (%): 97%
  Population Pyknosed Nuclei (%): 11%
  Population Tubulin-Different-Phenotype (%): 1%
  Total Cell Count: 426
[10]
  Population Apoptotic (%): 92%
  Population Healthy Nuclei (%): 70%
  Population Hoechst High Intensity Objects (%): 0%
  Population Mitochondria Different-Phenotype (%): 0%
  Population Mitotic Cells (%): 7%
  Population Normal (%): 99%
  Population Pyknosed Nuclei (%): 13%
  Population Tubulin-Different-Phenotype (%): 2%
  Total Cell Count: 207
[11]
  Population Apoptotic (%): 91%
  Population Fragmented Nuclei (%): 18%
  Population Healthy Nuclei (%): 73%
  Population Hoechst High Intensity Objects (%): 2%
  Population Membrane Permeable-Phenotype (%): 5%
  Population Mitochondria Different-Phenotype (%): 3%
  Population Mitotic Cells (%): 8%
  Population Normal (%): 97%
  Population Pyknosed Nuclei (%): 7%
  Population Tubulin-Different-Phenotype (%): 3%
  Total Cell Count: 463
[12]
  Population Apoptotic (%): 85%
  Population Fragmented Nuclei (%): 14%
  Population Healthy Nuclei (%): 79%
  Population Hoechst High Intensity Objects (%): 1%
  Population Membrane Permeable-Phenotype (%): 1%
  Population Mitochondria Different-Phenotype (%): 1%
  Population Mitotic Cells (%): 14%
  Population Normal (%): 98%
  Population Pyknosed Nuclei (%): 6%
  Population Tubulin-Different-Phenotype (%): 0%
  Total Cell Count: 223

## O=C(O)c1cc2ccccc2c(Cc2c(O)c(C(=O)O)cc3ccccc23)c1O [PAMOIC ACID]
[1]
  Population Apoptotic (%): 85%
  Population Fragmented Nuclei (%): 23%
  Population Healthy Nuclei (%): 68%
  Population Hoechst High Intensity Objects (%): 1%
  Population Membrane Permeable-Phenotype (%): 2%
  Population Mitochondria Different-Phenotype (%): 0%
  Population Mitotic Cells (%): 15%
  Population Normal (%): 98%
  Population Pyknosed Nuclei (%): 8%
  Population Tubulin-Different-Phenotype (%): 0%
  Total Cell Count: 246
[2]
  Population Apoptotic (%): 50%
  Population Fragmented Nuclei (%): 15%
  Population Healthy Nuclei (%): 73%
  Population Hoechst High Intensity Objects (%): 0%
  Population Membrane Permeable-Phenotype (%): 12%
  Population Mitochondria Different-Phenotype (%): 6%
  Population Mitotic Cells (%): 50%
  Population Normal (%): 100%
  Population Pyknosed Nuclei (%): 11%
  Population Tubulin-Different-Phenotype (%): 13%
  Total Cell Count: 109
[3]
  Population Apoptotic (%): 75%
  Population Fragmented Nuclei (%): 19%
  Population Healthy Nuclei (%): 75%
  Population Hoechst High Intensity Objects (%): 2%
  Population Membrane Permeable-Phenotype (%): 6%
  Population Mitochondria Different-Phenotype (%): 1%
  Population Mitotic Cells (%): 25%
  Population Normal (%): 97%
  Population Pyknosed Nuclei (%): 4%
  Population Tubulin-Different-Phenotype (%): 4%
  Total Cell Count: 259
[4]
  Population Apoptotic (%): 87%
  Population Hoechst High Intensity Objects (%): 0%
  Population Membrane Permeable-Phenotype (%): 5%
  Population Mitochondria Different-Phenotype (%): 3%
  Population Mitotic Cells (%): 12%
  Population Normal (%): 100%
  Population Pyknosed Nuclei (%): 5%
  Population Tubulin-Different-Phenotype (%): 2%
  Total Cell Count: 140
[5]
  Population Apoptotic (%): 92%
  Population Fragmented Nuclei (%): 18%
  Population Healthy Nuclei (%): 72%
  Population Hoechst High Intensity Objects (%): 1%
  Population Membrane Permeable-Phenotype (%): 2%
  Population Mitochondria Different-Phenotype (%): 0%
  Population Mitotic Cells (%): 8%
  Population Normal (%): 98%
  Population Pyknosed Nuclei (%): 8%
  Population Tubulin-Different-Phenotype (%): 1%
  Total Cell Count: 288
[6]
  Population Apoptotic (%): 76%
  Population Fragmented Nuclei (%): 20%
  Population Healthy Nuclei (%): 70%
  Population Hoechst High Intensity Objects (%): 0%
  Population Membrane Permeable-Phenotype (%): 11%
  Population Mitochondria Different-Phenotype (%): 2%
  Population Mitotic Cells (%): 23%
  Population Normal (%): 99%
  Population Pyknosed Nuclei (%): 9%
  Population Tubulin-Different-Phenotype (%): 7%
  Total Cell Count: 139
[7]
  Population Apoptotic (%): 82%
  Population Fragmented Nuclei (%): 17%
  Population Healthy Nuclei (%): 76%
  Population Hoechst High Intensity Objects (%): 3%
  Population Membrane Permeable-Phenotype (%): 5%
  Population Mitochondria Different-Phenotype (%): 2%
  Population Mitotic Cells (%): 17%
  Population Normal (%): 96%
  Population Pyknosed Nuclei (%): 5%
  Population Tubulin-Different-Phenotype (%): 3%
  Total Cell Count: 314
[8]
  Population Apoptotic (%): 90%
  Population Fragmented Nuclei (%): 13%
  Population Healthy Nuclei (%): 79%
  Population Hoechst High Intensity Objects (%): 1%
  Population Membrane Permeable-Phenotype (%): 7%
  Population Mitochondria Different-Phenotype (%): 3%
  Population Mitotic Cells (%): 9%
  Population Normal (%): 98%
  Population Pyknosed Nuclei (%): 6%
  Population Tubulin-Different-Phenotype (%): 7%
  Total Cell Count: 163
[9]
  Population Apoptotic (%): 83%
  Population Fragmented Nuclei (%): 16%
  Population Healthy Nuclei (%): 74%
  Population Hoechst High Intensity Objects (%): 1%
  Population Membrane Permeable-Phenotype (%): 2%
  Population Mitochondria Different-Phenotype (%): 1%
  Population Mitotic Cells (%): 16%
  Population Normal (%): 98%
  Population Pyknosed Nuclei (%): 9%
  Population Tubulin-Different-Phenotype (%): 2%
  Total Cell Count: 469
[10]
  Population Apoptotic (%): 90%
  Population Fragmented Nuclei (%): 11%
  Population Healthy Nuclei (%): 76%
  Population Hoechst High Intensity Objects (%): 2%
  Population Membrane Permeable-Phenotype (%): 9%
  Population Mitochondria Different-Phenotype (%): 3%
  Population Mitotic Cells (%): 10%
  Population Normal (%): 97%
  Population Pyknosed Nuclei (%): 11%
  Population Tubulin-Different-Phenotype (%): 5%
  Total Cell Count: 177
[11]
  Population Apoptotic (%): 96%
  Population Fragmented Nuclei (%): 15%
  Population Healthy Nuclei (%): 77%
  Population Hoechst High Intensity Objects (%): 3%
  Population Membrane Permeable-Phenotype (%): 5%
  Population Mitochondria Different-Phenotype (%): 1%
  Population Mitotic Cells (%): 3%
  Population Normal (%): 96%
  Population Pyknosed Nuclei (%): 6%
  Population Tubulin-Different-Phenotype (%): 4%
  Total Cell Count: 455
[12]
  Population Apoptotic (%): 89%
  Population Fragmented Nuclei (%): 20%
  Population Healthy Nuclei (%): 66%
  Population Hoechst High Intensity Objects (%): 0%
  Population Membrane Permeable-Phenotype (%): 6%
  Population Mitochondria Different-Phenotype (%): 2%
  Population Mitotic Cells (%): 10%
  Population Normal (%): 99%
  Population Pyknosed Nuclei (%): 13%
  Population Tubulin-Different-Phenotype (%): 2%
  Total Cell Count: 218
